In ChEMBL document CHEMBL5303300, “EUbOPEN Chemogenomics Library - Multiplex” (2023):
Where “and” joins values, the source holds several entries; their conditions need not be identical. Equal values may be shown once.

Columns and labels:
Type in all cases: toxicity, cell-based
[1] = test system: U2OS; assay: Multiplex assay against U2OS; settings: human, number of replicates 2
How it was run: (§1)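 Per cents of healthy-nucleus cells form the tubulin, mitochondrial-mass and membrane-permeability phenotype values. Live cells were stained at seeding with Hoechst33342, BioTracker Green Microtubule Cytoskeleton Dye, MitoTracker Red and Annexin V Alexa Fluor 680. After compound addition they were imaged on a CQ1 microscope at 37°C and 5% CO2, and CellPathfinder machine-learning gating split them into Hoechst high-intensity objects or normal cells, normal cells into healthy, pyknosed or fragmented nuclei, and pyknosed cells into mitotic or apoptotic.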

[2] = test system: Fibroblast; assay: Multiplex assay against human fibroblast; settings: number of replicates 2; how it was run: as §1
[3] = test system: HEK-293T; assay: Multiplex assay against HEK293T; settings: human, number of replicates 2; how it was run: as §1
[4] = 12 h, 1 µM, compound concentration 1 uM
[5] = 12 h, 10 µM, compound concentration 10 uM
[6] = 24 h, 1 µM, compound concentration 1 uM
[7] = 24 h, 10 µM, compound concentration 10 uM
[8] = 48 h, 1 µM, compound concentration 1 uM
[9] = 48 h, 10 µM, compound concentration 10 uM

## CS(=O)(=O)c1ccc(C(=O)Nc2cccc(COc3ccc(Br)cc3CN3CC[C@H](O)C3)c2)cc1.O=CO
[1]; [4]
  Population Apoptotic (%): 100% and 72%
  Population Fragmented Nuclei (%): 8% and 2%
  Population Healthy Nuclei (%): 84% and 83%
  Population Hoechst High Intensity Objects (%): 0%
  Population Normal (%): 100%
[1]; [5]
  Population Apoptotic (%): 100% and 70%
  Population Healthy Nuclei (%): 68% and 78%
  Population Hoechst High Intensity Objects (%): 0%
  Population Normal (%): 100% and 99%
[1]; [6]
  Population Apoptotic (%): 50%
  Population Fragmented Nuclei (%): 4% and 3%
  Population Healthy Nuclei (%): 85% and 86%
  Population Hoechst High Intensity Objects (%): 0%
  Population Mitotic Cells (%): 50% and 31%
  Population Normal (%): 100% and 99%
[1]; [7]
  Population Apoptotic (%): 88% and 75%
  Population Healthy Nuclei (%): 58% and 73%
  Population Hoechst High Intensity Objects (%): 0%
  Population Mitotic Cells (%): 11% and 24%
  Population Normal (%): 100%
[1]; [8]
  Population Apoptotic (%): 54% and 76%
  Population Fragmented Nuclei (%): 4% and 1%
  Population Healthy Nuclei (%): 84% and 89%
  Population Hoechst High Intensity Objects (%): 0%
  Population Mitotic Cells (%): 45% and 23%
  Population Normal (%): 100% and 99%
[1]; [9]
  Population Apoptotic (%): 75% and 80%
  Population Healthy Nuclei (%): 54% and 69%
  Population Hoechst High Intensity Objects (%): 0%
  Population Mitotic Cells (%): 25% and 19%
  Population Normal (%): 100% and 99%
[2]; [4]
  Population Fragmented Nuclei (%): 13% and 4%
  Population Healthy Nuclei (%): 48% and 65%
  Population Hoechst High Intensity Objects (%): 0%
  Population Mitotic Cells (%): 52%
  Population Normal (%): 100%
  Population Pyknosed Nuclei (%): 37% and 30%
  Total Cell Count: 166 and 138
[2]; [5]
  Population Fragmented Nuclei (%): 15% and 22%
  Population Healthy Nuclei (%): 55% and 64%
  Population Hoechst High Intensity Objects (%): 0%
  Population Mitotic Cells (%): 51%
  Population Normal (%): 100%
  Population Pyknosed Nuclei (%): 30%
  Total Cell Count: 180 and 311
[2]; [6]
  Population Fragmented Nuclei (%): 9% and 14%
  Population Healthy Nuclei (%): 54% and 50%
  Population Hoechst High Intensity Objects (%): 0%
  Population Normal (%): 100% and 99%
  Total Cell Count: 142 and 175
[2]; [7]
  Population Fragmented Nuclei (%): 18% and 28%
  Population Healthy Nuclei (%): 57% and 60%
  Population Hoechst High Intensity Objects (%): 0%
  Population Mitotic Cells (%): 29% and 31%
  Population Normal (%): 99%
  Population Pyknosed Nuclei (%): 10%
  Total Cell Count: 214 and 336
[2]; [8]
  Population Fragmented Nuclei (%): 14% and 21%
  Population Healthy Nuclei (%): 55% and 59%
  Population Hoechst High Intensity Objects (%): 0% and 1%
  Population Mitotic Cells (%): 36% and 22%
  Population Normal (%): 100% and 98%
  Population Pyknosed Nuclei (%): 29% and 19%
  Total Cell Count: 147 and 164
[2]; [9]
  Population Fragmented Nuclei (%): 28% and 31%
  Population Healthy Nuclei (%): 62% and 61%
  Population Hoechst High Intensity Objects (%): 0%
  Population Mitotic Cells (%): 4% and 13%
  Population Normal (%): 100% and 99%
  Population Pyknosed Nuclei (%): 9%
  Total Cell Count: 253 and 402
[3]; [4]
  Population Apoptotic (%): 50% and 69%
  Population Fragmented Nuclei (%): 2% and 3%
  Population Healthy Nuclei (%): 72% and 70%
  Population Normal (%): 87% and 88%
  Total Cell Count: 490 and 407
[3]; [5]
  Population Apoptotic (%): 46%
  Population Fragmented Nuclei (%): 3% and 2%
  Population Healthy Nuclei (%): 85%
  Population Normal (%): 93% and 94%
  Total Cell Count: 467 and 532
[3]; [6]
  Population Fragmented Nuclei (%): 6% and 5%
  Population Healthy Nuclei (%): 79% and 76%
  Population Normal (%): 89% and 90%
  Total Cell Count: 663 and 599
[3]; [7]
  Population Apoptotic (%): 57% and 66%
  Population Fragmented Nuclei (%): 3% and 4%
  Population Healthy Nuclei (%): 80% and 85%
  Population Normal (%): 95% and 91%
  Total Cell Count: 543 and 659
[3]; [8]
  Population Apoptotic (%): 46%
  Population Fragmented Nuclei (%): 13% and 10%
  Population Healthy Nuclei (%): 80% and 84%
  Population Normal (%): 90%
  Total Cell Count: 1404 and 1241
[3]; [9]
  Population Apoptotic (%): 32%
  Population Fragmented Nuclei (%): 5% and 6%
  Population Healthy Nuclei (%): 86%
  Population Normal (%): 93% and 92%
  Total Cell Count: 812 and 937
